Measured values gathered from unrelated publications.
Protocols differ between the studies behind these lines.
Target: LIM domain kinase 1 (LIMK1, Homo sapiens, UniProt P53667)

SMILES | test | setting | endpoint | value
CSc1cccnc1N1CCN(Cc2nc3ccccc3[nH]2)CC1 | cell-free assay, competition with immobilised ligand | 1 µM | remaining binding | 100%
Cc1cnc(NC2CCOCC2)nc1-n1cnc(C(=O)NC(CN)c2cc(F)cc(Cl)c2)c1 (centres unmarked) | enzyme activity, inhibitor, radiometric | 1 µM | remaining activity | 64%
CC(C)(C)c1nc(-c2cccc(NS(=O)(=O)c3c(F)cccc3F)c2F)c(-c2ccnc(N)n2)s1 | enzyme activity, inhibitor, radiometric | 1 µM | remaining activity | 98%
CCN(CC)c1ccc(C2=NNC(=O)CC2C)cc1[N+](=O)[O-] (centres unmarked) | enzyme activity, inhibitor | 10 µM | remaining activity | 93%
CC(=O)c1c(NS(C)(=O)=O)c2cc(-c3ccc(Cl)cc3)c(-c3ccc(Cl)cc3Cl)nc2n(C)c1=O | cell-free assay, competition with immobilised ligand | 1 µM | remaining binding | 88%
Cc1sc(C(=O)NC2COC2)cc1-n1cc(NC(=O)Nc2c(F)cccc2Cl)cn1 | enzyme activity, inhibitor | 10 µM | remaining activity | 105%
CN(C)CC#Cc1ccc(OCCCc2sc(N3CCc4cccc(C(=O)Nc5nc6ccccc6s5)c4C3)nc2C(=O)O)c(F)c1 | cell-free assay, competition with immobilised ligand | 1 µM | remaining binding | 97%
N#CCCc1ccc2c(c1)-c1[nH]c3ccc([N+](=O)[O-])cc3c1CC(=O)N2 | cell-free assay | 0.5 µM | remaining signal | 99.9%
Cc1cc(NC(=O)c2cccc3cc(-c4cccc5[nH]nc(N)c45)ccc23)ccc1F | enzyme activity, inhibitor | 0.1 µM | activity vs control | 90%
O=C1NC(=O)c2cc(Nc3ccc(F)cc3)c(Nc3ccc(F)cc3)cc21 | cell-free assay | 0.5 µM | remaining signal | 95.9%
CCN(CC)CCNC(=O)c1c(C)[nH]c(/C=C2\C(=O)Nc3ccc(F)cc32)c1C | enzyme activity, inhibitor | 0.3 µM | inhibition | -9%
CCCS(=O)(=O)Nc1ccc(F)c(C(=O)c2c[nH]c3ncc(-c4ccc(Cl)cc4)cc23)c1F | enzyme activity, inhibitor | 1 µM | inhibition | < 10%
Nc1ncnc2occ(-c3ccc(NC(=O)Nc4cc(C(F)(F)F)ccc4F)cc3)c12 | cell-free assay, inhibitor | 20 µM | remaining signal | 7.6%
Cn1cnc(Br)c1C1=CN(c2ncnc3[nH]cnc23)CCS1 | enzyme activity, inhibitor, radiometric | 2 µM | inhibition | 82.8%
O=C(Nc1cccnn1)N1CC(C/C=C/c2cncc(Oc3ccc(C(F)(F)F)cn3)n2)C1 | cell-free assay, competition with immobilised ligand | 1 µM | remaining binding | 88%
CNC(=O)c1cc(Oc2ccc(NC(=O)Nc3ccc(Cl)c(C(F)(F)F)c3)cc2)ccn1 | enzyme activity, inhibitor | 10 µM | inhibition | 89%
O=C1Nc2ccc(Cl)cc2C1=Cc1cc(Cl)c(O)c(Cl)c1 | cell-free assay | 0.5 µM | remaining signal | 83.7%
CN1CCN(c2cnc3c(C4CCN(C(=O)c5ccc(OC(F)(F)F)cc5N)CC4)ncnc3c2)CC1 | cell-free assay, competition with immobilised ligand | 1 µM | remaining binding | 100%
Nc1nc(Nc2ccc(S(N)(=O)=O)cc2)nn1C(=O)c1c(F)cccc1F | cell-free assay | 0.5 µM | remaining signal | 16.6%
Cc1nc(Cc2cccc(C(F)(F)F)c2)sc1-c1ccc(C(N)=O)nc1 | cell-free assay, competition with immobilised ligand | 1 µM | remaining binding | 100%
